Legend:
Format in all cases: ADME, organism-based
Lung [1] = assay: Biodistribution in lung of PSMA expressing human PC3 PIP and PSMA deficient human PC3 flu cells xenografted SCID mouse at 2 uCi, iv after 2 hrs; conditions: in vivo
[2] = Ratio of drug level in tumor to large intestine of human PSMA expressing PC3 PIP and PSMA deficient human PC3 flu cells xenografted SCID mouse at 2 uCi, iv after 2 hrs; conditions: in vivo
Outline: (§1)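 Male SCID mice carried subcutaneous PSMA+ PC-3 PIP (left shoulder) and PC-3 flu (right shoulder) xenografts, 1-5 × 10^6 cells in HBSS, and were used at 3-5 mm tumor diameter. Tail-vein injection of 2 µCi radioligand; four mice per time point, killed by cervical dislocation. %ID/g from a standard dilution of the dose, decay-corrected, mean ± SD; PIP tumor:organ ratios.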

[3] = Ratio of drug level in tumor to stomach of human PSMA expressing PC3 PIP and PSMA deficient human PC3 flu cells xenografted SCID mouse at 2 uCi, iv after 5 hrs; conditions: in vivo
Outline: (§2)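 Male SCID mice carried subcutaneous xenografts: PSMA+ PC-3 PIP behind the left shoulder and PSMA− PC-3 flu behind the right, 1–5 × 10^6 cells in HBSS. Mice were used at 3–5 mm tumor diameter. 2 μCi was given by tail vein, and 4 mice per time point were killed by cervical dislocation. %ID/g came from a standard dilution of the dose, decay-corrected. Ratio is PIP tumor %ID/g to organ %ID/g.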

[4] = Ratio of drug level in tumor to bladder of human PSMA expressing PC3 PIP and PSMA deficient human PC3 flu cells xenografted SCID mouse at 2 uCi, iv after 60 mins; conditions: in vivo, 1 h; outline: as §1
[5] = Biodistribution in large intestine of PSMA expressing human PC3 PIP and PSMA deficient human PC3 flu cells xenografted SCID mouse at 2 uCi, iv after 60 mins; conditions: in vivo, 1 h; outline: as §1
[6] = Ratio of drug level in tumor to small intestine of human PSMA expressing PC3 PIP and PSMA deficient human PC3 flu cells xenografted SCID mouse at 2 uCi, iv after 30 mins; conditions: in vivo, 0.5 h; outline: as §2
Blood [7] = assay: Biodistribution in blood of PSMA expressing human PC3 PIP and PSMA deficient human PC3 flu cells xenografted SCID mouse at 2 uCi, iv after 2 hrs; conditions: in vivo
Spleen [8] = assay: Biodistribution in spleen of PSMA expressing human PC3 PIP and PSMA deficient human PC3 flu cells xenografted SCID mouse at 2 uCi, iv after 30 mins; conditions: in vivo, 0.5 h
Heart = assay: Biodistribution in heart of PSMA expressing human PC3 PIP and PSMA deficient human PC3 flu cells xenografted SCID mouse at 2 uCi, iv after 2 hrs; conditions: in vivo
[9] = Biodistribution in PC3 flu tumor of PSMA expressing human PC3 PIP and PSMA deficient human PC3 flu cells xenografted SCID mouse at 2 uCi, iv after 30 mins; conditions: in vivo, 0.5 h; outline: as §1
Liver = assay: Biodistribution in liver of PSMA expressing human PC3 PIP and PSMA deficient human PC3 flu cells xenografted SCID mouse at 2 uCi, iv after 60 mins; conditions: in vivo, 1 h
[10] = Ratio of drug level in tumor to muscle of human PSMA expressing PC3 PIP and PSMA deficient human PC3 flu cells xenografted SCID mouse at 2 uCi, iv after 30 mins; conditions: in vivo, 0.5 h; outline: as §1
[11] = Biodistribution in PC3 flu tumor of PSMA expressing human PC3 PIP and PSMA deficient human PC3 flu cells xenografted SCID mouse at 2 uCi, iv after 2 hrs; conditions: in vivo; outline: as §1
[12] = Ratio of drug level in PC3 PIP tumor to PC3 flu tumor of human PSMA expressing PC3 PIP and PSMA deficient human PC3 flu cells xenografted SCID mouse at 2 uCi, iv after 2 hrs; conditions: in vivo; outline: as §1
Spleen [13] = assay: Biodistribution in spleen of PSMA expressing human PC3 PIP and PSMA deficient human PC3 flu cells xenografted SCID mouse at 2 uCi, iv after 5 hrs; conditions: in vivo
[14] = Ratio of drug level in tumor to small intestine of human PSMA expressing PC3 PIP and PSMA deficient human PC3 flu cells xenografted SCID mouse at 2 uCi, iv after 60 mins; conditions: in vivo, 1 h; outline: as §2
[15] = Ratio of drug level in tumor to heart of human PSMA expressing PC3 PIP and PSMA deficient human PC3 flu cells xenografted SCID mouse at 2 uCi, iv after 30 mins; conditions: in vivo, 0.5 h; outline: as §1
Blood [16] = assay: Biodistribution in blood of PSMA expressing human PC3 PIP and PSMA deficient human PC3 flu cells xenografted SCID mouse at 2 uCi, iv after 30 mins; conditions: in vivo, 0.5 h
[17] = Ratio of drug level in tumor to bladder of human PSMA expressing PC3 PIP and PSMA deficient human PC3 flu cells xenografted SCID mouse at 2 uCi, iv after 5 hrs; conditions: in vivo; outline: as §1
Lung [18] = assay: Biodistribution in lung of PSMA expressing human PC3 PIP and PSMA deficient human PC3 flu cells xenografted SCID mouse at 2 uCi, iv after 60 mins; conditions: in vivo, 1 h
[19] = Ratio of drug level in tumor to heart of human PSMA expressing PC3 PIP and PSMA deficient human PC3 flu cells xenografted SCID mouse at 2 uCi, iv after 2 hrs; conditions: in vivo; outline: as §1
[20] = Ratio of drug level in tumor to kidney of human PSMA expressing PC3 PIP and PSMA deficient human PC3 flu cells xenografted SCID mouse at 2 uCi, iv after 2 hrs; conditions: in vivo; outline: as §1
[21] = Biodistribution in PC3 PIP tumor of PSMA expressing human PC3 PIP and PSMA deficient human PC3 flu cells xenografted SCID mouse at 2 uCi, iv after 5 hrs; conditions: in vivo
Stomach = assay: Biodistribution in stomach of PSMA expressing human PC3 PIP and PSMA deficient human PC3 flu cells xenografted SCID mouse at 2 uCi, iv after 60 mins; conditions: in vivo, 1 h
Muscle tissue = assay: Biodistribution in muscle of PSMA expressing human PC3 PIP and PSMA deficient human PC3 flu cells xenografted SCID mouse at 2 uCi, iv after 60 mins; conditions: in vivo, 1 h
Pancreas = assay: Biodistribution in pancreas of PSMA expressing human PC3 PIP and PSMA deficient human PC3 flu cells xenografted SCID mouse at 2 uCi, iv after 2 hrs; conditions: in vivo
[22] = Ratio of drug level in tumor to stomach of human PSMA expressing PC3 PIP and PSMA deficient human PC3 flu cells xenografted SCID mouse at 2 uCi, iv after 2 hrs; conditions: in vivo; outline: as §2
[23] = Ratio of drug level in tumor to muscle of human PSMA expressing PC3 PIP and PSMA deficient human PC3 flu cells xenografted SCID mouse at 2 uCi, iv after 60 mins; conditions: in vivo, 1 h; outline: as §1
[24] = Ratio of drug level in PC3 PIP tumor to PC3 flu tumor of human PSMA expressing PC3 PIP and PSMA deficient human PC3 flu cells xenografted SCID mouse at 2 uCi, iv after 60 mins; conditions: in vivo, 1 h; outline: as §1
[25] = Ratio of drug level in tumor to kidney of human PSMA expressing PC3 PIP and PSMA deficient human PC3 flu cells xenografted SCID mouse at 2 uCi, iv after 60 mins; conditions: in vivo, 1 h; outline: as §1
[26] = Biodistribution in small intestine of PSMA expressing human PC3 PIP and PSMA deficient human PC3 flu cells xenografted SCID mouse at 2 uCi, iv after 5 hrs; conditions: in vivo; outline: as §1

Question: Which Drug uptake (Lung [1]) does the source give for `O=C(O)CC[C@H](NC(=O)N[C@@H](CCCCNC(=O)c1ccc([18F])cc1)C(=O)O)C(=O)O` here?
Answer: 1 % ID/g

Question: And the Ratio [2]?
Answer: 19

Question: And the Ratio [3]?
Answer: 88

Question: And the Ratio [4]?
Answer: 0.4

Question: And the Drug uptake [5]?
Answer: 0.5 % ID/g

Question: And the Ratio [6]?
Answer: 5

Question: And the Drug uptake (Blood [7])?
Answer: 0.4 % ID/g

Question: And the Drug uptake (Spleen [8])?
Answer: 12.7 % ID/g

Question: And the Drug uptake (Heart)?
Answer: 0.15 % ID/g

Question: And the Drug uptake [9]?
Answer: 0.8 % ID/g

Question: What about the Drug uptake (Liver) of the same compound?
Answer: 5.8 % ID/g

Question: What about the Ratio [10] of the same compound?
Answer: 4

Question: And the Drug uptake [11]?
Answer: 0.25 % ID/g

Question: And the Ratio [12]?
Answer: 15

Question: What about the Drug uptake (Spleen [13]) of the same compound?
Answer: 1 % ID/g

Question: What about the Ratio [14] of the same compound?
Answer: 11

Question: What about the Ratio [15] of the same compound?
Answer: 11

Question: What about the Drug uptake (Blood [16]) of the same compound?
Answer: 2.5 % ID/g

Question: And the Ratio [17]?
Answer: 0.7

Question: And the Drug uptake (Lung [18])?
Answer: 0.5 % ID/g

Question: What about the Ratio [19] of the same compound?
Answer: 25

Question: And the Ratio [20]?
Answer: 0.1

Question: And the Drug uptake [21]?
Answer: 3.5 % ID/g

Question: What about the Drug uptake (Stomach) of the same compound?
Answer: 0.25 % ID/g

Question: And the Drug uptake (Muscle tissue)?
Answer: 0.5 % ID/g

Question: What about the Drug uptake (Pancreas) of the same compound?
Answer: 0.15 % ID/g

Question: And the Ratio [22]?
Answer: 13

Question: What about the Ratio [23] of the same compound?
Answer: 13

Question: What about the Ratio [24] of the same compound?
Answer: 21

Question: And the Ratio [25]?
Answer: 0.1

Question: And the Drug uptake [26]?
Answer: 0.1 % ID/g

Reference: ChEMBL document CHEMBL1151761, “Radiohalogenated prostate-specific membrane antigen (PSMA)-based ureas as imaging agents for prostate cancer” (J Med Chem, 2008)
